High-throughput results: PubChem BioAssay, several laboratories
This is a sample that favours compounds with a hit; in the whole collection about 2.1% have one here.
beta cell repl = inducers of MIN6 beta-cell proliferation, primary screen, ATP luminescence, uHTS | actives 0.29% (n = 330,000) | proliferation, % at 10 µM | MIN6 cells proliferation, ATPlite luminescence, 48 h; cells starved in 0.2% serum; 100% = growth in 10% serum;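 active = compounds whose signal lies at least 3.5 SD above the mean of all wells on their plate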;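 note: 0% = DMSO-treated cells in low-serum medium and 100% = 10% serum control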
Cardio protect = cardioprotection against H2O2-induced cell death, primary screen, uHTS, H9c2 cells, ATPLite luminescence; H9c2 cardiomyocytes, H2O2 injury protection, 2 h; protection from H2O2 cell death, % at 20 µM; actives 0.63% (n = 360,000);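 active = compounds giving at least 50% protection of heart cells from peroxide-induced death in the single-dose screen, raw or plate-pattern-corrected value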;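 note: 0% = DMSO wells with peroxide and 100% = DMSO wells without peroxide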
CRFBP-R2 agonist = agonists of CRF-BP/CRF-R2 complex, primary screen, cell-based, HEK293, calcium dye fluorescence, uHTS. CRF-binding protein / CRF receptor 2 complex (human). calcium dye fluorescence (FLIPR); percent of saturating CRF peptide response. activation, % at 13.2 µM. actives 0.46% (n = 350,000);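 active = activation of at least 50%, plus an integration ratio under a set limit after plate pattern correction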;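 note: plate controls were neutral control wells without compound for no effect and CRF at EC100 for full effect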
CRFBP-R2 block = antagonists of CRF-BP/CRF-R2 complex, primary screen, cell-based, HEK293, calcium dye fluorescence, uHTS; CRF-induced calcium fluorescence; actives 0.59% (n = 350,000); inhibition, % at 11.8 µM;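 active = inhibition of the ligand-induced calcium signal above about 50% at the single tested concentration, limit read from the data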
UCH37 DUB inh = inhibitors of human UCH37 deubiquitinase, primary screen, biochemical, Ub-AMC cleavage, fluorescence | AID 588478, 2011 | Ubiquitin carboxyl-terminal hydrolase isozyme L5 (Homo sapiens), Q9Y5K5 | actives 0.33% (n = 330,000) | purified proteasome/UCH37 | inhibition, % (concentration not given with the values);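 active = mean inhibition over replicate wells above about 20%, limit read from the data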;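 note: 0% = compound-free wells with enzyme and 100% = wells lacking proteasome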
Target sequence (Q9Y5K5 whole entry, looked up): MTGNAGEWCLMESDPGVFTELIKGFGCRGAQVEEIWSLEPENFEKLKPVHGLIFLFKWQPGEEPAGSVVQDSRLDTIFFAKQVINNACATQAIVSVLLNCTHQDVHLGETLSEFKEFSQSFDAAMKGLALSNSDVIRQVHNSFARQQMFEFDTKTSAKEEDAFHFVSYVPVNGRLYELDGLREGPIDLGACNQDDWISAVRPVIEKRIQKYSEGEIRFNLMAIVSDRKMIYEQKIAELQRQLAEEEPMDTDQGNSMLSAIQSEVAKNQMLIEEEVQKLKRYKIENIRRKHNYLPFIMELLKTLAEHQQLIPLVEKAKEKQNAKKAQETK
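System: Proteasome-associated human UCH37 deubiquitinase; Input: 0.15 nM proteasome in added enzyme buffer; Also added: Ub-AMC substrate from 1 µM stock; Incubation: 30 min compound-proteasome preincubation then 25 min substrate reaction, room temperature; Detection: fluorescence, ex 355 nm, em 460 nm; Read-out: % inhibition of Ub-AMC cleavage fluorescence; Benchmarks: no-proteasome and no-compound wells.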
hiPSC survival = enhancers of single-cell hiPSC survival, primary screen, ATPlite luminescence | 100% = ROCK inhibitor wells, 0% = DMSO | survival enhancement, % at 20 µM | actives 0.044% (n = 360,000); in the data active = survival enhancement above about 18%;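 note: cells exposed to compounds for 16 hours before the ATP read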
Numbers without * were called inactive.

What do the screens show for `Cc1no[n+]([O-])c1COc1cccc(C=NNc2nncn2N)c1`?
UCH37 DUB inh: 7

How did CCCNC(=O)c1ccc2c(=O)c(O)c(-c3ccc(OC)cc3)[nH]c2c1 do in these assays?
beta cell repl: -4; Cardio protect: 35; CRFBP-R2 agonist: 9; CRFBP-R2 block: -5; UCH37 DUB inh: -26; hiPSC survival: -1

How did CCOC(=O)/C(C#N)=C\c1ccc2c(c1)OCO2 do in these assays?
beta cell repl: -1; Cardio protect: 0; CRFBP-R2 agonist: -1; CRFBP-R2 block: 110*; UCH37 DUB inh: 6; hiPSC survival: -1

How did Cc1ccsc1C=NNC(=O)C(=O)NCC(C)C do in these assays?
UCH37 DUB inh: 10

How did COc1ccc(-c2csc(-c3ccc(C(=O)O)cc3)n2)cc1 do in these assays?
beta cell repl: -2; Cardio protect: 0; CRFBP-R2 agonist: -2; CRFBP-R2 block: 18; UCH37 DUB inh: -60; hiPSC survival: 2

What do the screens show for `CCOc1ccc(C(Nc2ccc(C)cc2)P2(=O)OCCC(C)O2)cc1` (stereo unspecified)?
beta cell repl: -4; Cardio protect: 1; CRFBP-R2 agonist: -2; CRFBP-R2 block: 12; UCH37 DUB inh: 30*; hiPSC survival: -3

What do the screens show for `CCCC(=O)Nc1ccc(-c2nc3cc(C)c(C)cc3o2)c(O)c1`?
beta cell repl: -1; Cardio protect: -10; CRFBP-R2 agonist: 3; CRFBP-R2 block: 75*; UCH37 DUB inh: -329; hiPSC survival: 1

What do the screens show for `Nc1ccc(/C=C/C(=O)c2ccco2)cc1`?
beta cell repl: -6; Cardio protect: -6; CRFBP-R2 agonist: 81*; CRFBP-R2 block: -72; UCH37 DUB inh: 6; hiPSC survival: 0

What do the screens show for `CCOc1cc(C=NNC(=O)c2ccncc2)cc(Cl)c1OS(C)(=O)=O`?
UCH37 DUB inh: 7

What do the screens show for `Cc1cccc(C(=O)N2CCc3ccccc3C2)c1[N+](=O)[O-]`?
beta cell repl: -4; Cardio protect: 5; CRFBP-R2 agonist: -5; CRFBP-R2 block: 85*; UCH37 DUB inh: 2; hiPSC survival: -1

Results for Cc1ccc(-c2cc(C(=O)NN=C/C=C/c3ccccc3)n[nH]2)o1 ?
UCH37 DUB inh: -2

What do the screens show for `COc1ccc(NC(=O)C(OC(=O)c2cnc(C)cn2)c2ccccc2)cc1Cl` (stereo unspecified)?
beta cell repl: -2; Cardio protect: 4; CRFBP-R2 agonist: -1; CRFBP-R2 block: 2; UCH37 DUB inh: 0; hiPSC survival: 0

How did Nc1c(C(=O)NN=Cc2ccc(OCc3ccccc3)cc2)cnn1-c1ccccc1 do in these assays?
UCH37 DUB inh: 6

What do the screens show for `CN(C)CCCNc1ccc(-c2n[nH]c(=O)c3ccccc23)cc1[N+](=O)[O-]`?
beta cell repl: -4; Cardio protect: 55*; CRFBP-R2 agonist: 0; CRFBP-R2 block: -10; UCH37 DUB inh: 8; hiPSC survival: -1

Results for COc1ccc(OC)c(/C=C/c2ccc3cccc(O)c3n2)c1 ?
beta cell repl: -5; Cardio protect: 61*; hiPSC survival: 0

Results for FC(F)(F)c1ccccc1C=Nn1c(COc2ccccc2)n[nH]c1=S ?
UCH37 DUB inh: 6

What do the screens show for `C1CCN(c2nc3nonc3nc2N2CCCC2)C1`?
beta cell repl: 1; Cardio protect: -2; CRFBP-R2 agonist: -1; CRFBP-R2 block: 15; UCH37 DUB inh: 15; hiPSC survival: 22*

Results for COc1ccc(/C=C2\SC(=S)N(CC(=O)N3CCN(C)CC3)C2=O)cc1 ?
beta cell repl: 0; Cardio protect: -5; CRFBP-R2 agonist: 0; CRFBP-R2 block: 5; UCH37 DUB inh: 11; hiPSC survival: 0

How did CCCCC[n+]1ccn(C2=C([O-])c3ccccc3C(=O)/C2=N\S(=O)(=O)c2ccccc2)c1 do in these assays?
beta cell repl: -3; Cardio protect: -16; CRFBP-R2 agonist: -1; CRFBP-R2 block: -11; UCH37 DUB inh: 24*; hiPSC survival: -4

How did Fc1ccc(NC(=S)NNc2ncc(C(F)(F)F)cc2Cl)c(F)c1 do in these assays?
beta cell repl: -5; Cardio protect: -19; CRFBP-R2 agonist: 56*; CRFBP-R2 block: 42; UCH37 DUB inh: 0; hiPSC survival: -2

How did CCCN1C(=O)c2cc(C(=O)Nc3cccc(C(C)=O)c3)ccc2C1Nc1cccc(C(C)=O)c1 (stereo unspecified) do in these assays?
beta cell repl: -2; Cardio protect: 52*; CRFBP-R2 agonist: 2; CRFBP-R2 block: 15; UCH37 DUB inh: -7; hiPSC survival: 0

Results for CN1C/C(=C/c2cccnc2)C(=O)/C(=C/c2cccnc2)C1 ?
Cardio protect: 1; CRFBP-R2 agonist: 3; CRFBP-R2 block: -21; UCH37 DUB inh: 7; hiPSC survival: 24*

What do the screens show for `COc1cccc(Cn2nc(C(=O)O)c3ccccc3c2=O)c1`?
beta cell repl: 0; Cardio protect: 64*; CRFBP-R2 agonist: -1; CRFBP-R2 block: -3; UCH37 DUB inh: -2; hiPSC survival: 0

How did CCOc1cc(C=NNC(=O)CCCC(=O)NC2CCCCC2)ccc1O do in these assays?
UCH37 DUB inh: 0

How did COc1ccc2cc(C(=O)N/N=C/c3sc4ccccc4c3O)ccc2c1 do in these assays?
beta cell repl: -6; Cardio protect: 20; CRFBP-R2 agonist: 166*; CRFBP-R2 block: -179; hiPSC survival: -2

How did O=C(CCN1CCCC1=O)NC1CCCc2c1cnn2-c1ccccc1F (stereo unspecified) do in these assays?
beta cell repl: -2; Cardio protect: 3; CRFBP-R2 agonist: 21; CRFBP-R2 block: 54*; UCH37 DUB inh: 0; hiPSC survival: 2

How did NS(=O)(=O)c1cccc(NC(=O)COC(=O)Cc2n[nH]c(=O)c3ccccc23)c1 do in these assays?
beta cell repl: -3; Cardio protect: 52*; CRFBP-R2 agonist: 1; CRFBP-R2 block: -14; UCH37 DUB inh: 0; hiPSC survival: 0

How did CCN(C(=O)c1cc2c(=O)n3cccc(C)c3nc2n1CCCOC)C1CCCCC1 do in these assays?
beta cell repl: -3; Cardio protect: 14; CRFBP-R2 agonist: 1; CRFBP-R2 block: -22; UCH37 DUB inh: -329; hiPSC survival: 0
